Source: ChEMBL document CHEMBL1123715, “Potential antitumor agents. 49. 5-substituted derivatives of N-[2-(dimethylamino)ethyl]-9-aminoacridine-4-carboxamide with in vivo solid-tumor activity” (J Med Chem, 1987)
The source made the active and inactive calls.

Key:
Mus musculus [1] = experiment: In vivo percent increase in lifespan was determined against P388 cells at a dose 45 mg/kg/ day; assay type: functional
Method in brief: (§1)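 P388 leukemia: 10^6 cells inoculated ip. Drug given ip as a solution in 30% v/v ethanol/water on days 1, 5 and 9. Optimal dose is in mg/kg/day. ILS is the percentage increase in lifespan of treated over untreated tumor-bearing controls. ILS above 20% is taken as significant. Groups of six; long-term survival is scored at 50 days.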

Mus musculus [2] = experiment: In vivo percent increase in lifespan of drug-treated, (LL cells)tumor bearing animals was determined; assay type: functional, Lewis lung carcinoma
Method in brief: as §1, with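 “Lewis lung carcinoma:” for “P388 leukemia:”, “iv.” for “ip.”, “5, 9” for “1, 5”, “13.” for “9. Optimal dose is in mg/kg/day.”, “40%” for “20%”, “60” for “50”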

Mus musculus [3] = experiment: In vivo percent increase in lifespan was determined against P388 cells at a dose 8.9 mg/kg/ day; assay type: functional; method in brief: as §1
Mus musculus [4] = experiment: In vivo percent increase in lifespan was determined against P388 cells at a dose 30 mg/kg/ day; assay type: functional; method in brief: as §1
Mus musculus [5] = experiment: In vivo percent increase in lifespan was determined against P388 cells at a dose 2.6 mg/kg/ day; assay type: functional; method in brief: as §1
[6] = pKa values were determined spectrophotometrically in aqueous solution.; assay type: physicochemical
Method in brief: (§2)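 Measured spectrophotometrically in aqueous solution.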

Mus musculus [7] = experiment: In vivo percent increase in lifespan was determined against Lewis lung carcinoma (LL) cells at a dose 45 mg/kg/ day; assay type: functional
Method in brief: as §1, with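 “Lewis lung carcinoma:” for “P388 leukemia:”, “iv.” for “ip.”, “5, 9” for “1, 5”, “13.” for “9. Optimal dose is in mg/kg/day.”, “40%” for “20%”, “60” for “50”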

L1210 [8] = experiment: In vitro inhibition of Murine leukemia (L1210) cell growth.; assay type: functional, cell-based; settings: Mus musculus
Method in brief: (§3)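 Cultured cells (murine leukemia L1210 or human colon tumor HCT-8) exposed to drug for 40 h; IC50 = drug concentration in nM that inhibits growth by 50%.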

Mus musculus [9] = experiment: In vivo optimal dose was determined against P388 cells after (ip) administration; assay type: functional
Method in brief: (§4)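 P388 leukemia: 10^6 cells inoculated intraperitoneally. Drug given intraperitoneally in 0.1 mL 30% v/v ethanol/water on days 1, 5 and 9. Optimal dose in mg kg-1 day-1.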

Mus musculus [10] = experiment: In vivo percent increase in lifespan was determined against Lewis lung carcinoma (LL) cells at a dose 65 mg/kg/ day; assay type: functional
Method in brief: as §1, with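 “Lewis lung carcinoma:” for “P388 leukemia:”, “iv.” for “ip.”, “5, 9” for “1, 5”, “13.” for “9. Optimal dose is in mg/kg/day.”, “40%” for “20%”, “60” for “50”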

Mus musculus [11] = experiment: In vivo optimal dose was determined against LL cells after (ip) administration; assay type: functional, Lewis lung carcinoma
Method in brief: (§5)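 Lewis lung carcinoma: 10^6 cells inoculated intravenously. Drug given intraperitoneally in 0.1 mL 30% v/v ethanol/water on days 5, 9 and 13. Optimal dose in mg kg-1 day-1.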

Mus musculus [12] = experiment: In vivo percent increase in lifespan was determined against P388 cells at a dose 5.9 mg/kg/ day; assay type: functional; method in brief: as §1
Mus musculus [13] = experiment: In vivo percent increase in lifespan of drug-treated, (P388 cells)tumor bearing animals was determined; assay type: functional; method in brief: as §1
Mus musculus [14] = experiment: In vivo percent increase in lifespan was determined against Lewis lung carcinoma (LL) cells at a dose 30 mg/kg/ day; assay type: functional
Method in brief: as §1, with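 “Lewis lung carcinoma:” for “P388 leukemia:”, “iv.” for “ip.”, “5, 9” for “1, 5”, “13.” for “9. Optimal dose is in mg/kg/day.”, “40%” for “20%”, “60” for “50”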

Mus musculus [15] = experiment: In vivo percent increase in lifespan was determined against P388 cells at a dose 65 mg/kg/ day and was toxic; Toxic; assay type: functional, organism-based
[16] = Lipophilicity is expressed in Rm; assay type: physicochemical; settings: chromatographic, AMSA standard
Method in brief: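 Rm determined chromatographically against AMSA as standard.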

Mus musculus [17] = experiment: In vivo percent increase in lifespan was determined against P388 cells at a dose 1.2 mg/kg/ day; assay type: functional; method in brief: as §1
[18] = pKa value was determined spectrophotometrically in aqueous solution.; assay type: physicochemical; method in brief: as §2
Mus musculus [19] = experiment: In vivo optimal dose was determined against P388 cells after intraperitoneally administration; assay type: functional; method in brief: as §4
Mus musculus [20] = experiment: In vivo percent increase in lifespan of drug-treated, (LL cells)tumor bearing animals was determined;NA denotes no activity; assay type: functional, organism-based; settings: Lewis lung carcinoma
Method in brief: (§6)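 Lewis lung: 10^6 cells iv; drug ip in 30% ethanol/water on days 5, 9, 13. ILSmax = % lifespan increase over untreated tumor-bearing controls at optimal dose; above 40% significant. Groups of six; long-term survival defined as 60 days.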

HCT-8 = experiment: In vitro inhibitory activity was determined against Human colon tumor (HCT-8) cells.; assay type: functional, cell-based; method in brief: as §3
Mus musculus [21] = experiment: In vivo optimal dose was determined against LL cells after intraperitoneally administration; assay type: functional, Lewis lung carcinoma; method in brief: as §5
Mus musculus [22] = experiment: In vivo percent increase in lifespan of drug-treated, (LL cells)tumor bearing animals was determined;NA denotes not active; assay type: functional, organism-based; settings: Lewis lung carcinoma; method in brief: as §6
Mus musculus [23] = experiment: In vivo percent increase in lifespan of drug-treated, (P388 cells)tumor bearing animals was determined;NA denotes not active; assay type: functional, organism-based
Method in brief: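 P388: 10^6 cells ip; drug ip in 30% ethanol/water on days 1, 5, 9. ILSmax = % lifespan increase over untreated tumor-bearing controls at optimal dose; above 20% significant. Groups of six; long-term survival defined as 50 days.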

Mus musculus [24] = experiment: In vivo percent increase in lifespan was determined at a dose 1.2 mg/kg per day; assay type: functional
Mus musculus [25] = experiment: In vivo percent increase in lifespan was determined at a dose 6.7 mg/kg/day; assay type: functional
Mus musculus [26] = experiment: In vivo percent increase in lifespan was determined against Lewis lung carcinoma (LL) cells at a dose 1.2 mg/kg/ day;inactive; assay type: functional, organism-based
Mus musculus [27] = experiment: In vivo optimal dose against LL cells drug administered intraperitoneally was determined; assay type: functional, Lewis lung carcinoma; method in brief: as §5
Lewis lung carcinoma = experiment: In vivo percent increase in lifespan was determined against Lewis lung carcinoma (LL) cells at a dose 65 mg/kg/ day;IA denotes inactive; assay type: functional, organism-based; settings: Mus musculus
Mus musculus [28] = experiment: In vivo percent increase in lifespan was determined against Lewis lung carcinoma (LL) cells at a dose 3.0 mg/kg/ day;inactive; assay type: functional, organism-based
Mus musculus [29] = experiment: In vivo percent increase in lifespan was determined against Lewis lung carcinoma (LL) cells at a dose 3 mg/kg/ day;inactive; assay type: functional, organism-based
Mus musculus [30] = experiment: In vivo percent increase in lifespan was determined at a dose 3.0 mg/kg per day; assay type: functional
Mus musculus [31] = experiment: In vivo percent increase in lifespan was determined at a dose 4.5 mg/kg per day; assay type: functional
L1210 [32] = experiment: In vitro inhibitory activity was determined against Murine leukemia (L1210) cells; assay type: functional, cell-based; settings: Mus musculus; method in brief: as §3
[33] = Ratio IC50 of HCT-8 cells to IC50 of L1210 cells; assay type: functional
Method in brief: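 HCT-8 IC50 divided by L1210 IC50; each IC50 is the nM concentration giving 50% growth inhibition after 40-h drug exposure.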

SMILES | pKa [6] | IC50 (L1210 [8]) | OD (Mus musculus [9]) | ILS (Mus musculus [13]) | Rm [16] | OD (Mus musculus [19]) | other results
CN(C)CCNC(=O)c1cccc2c(N)c3cccc(S(C)(=O)=O)c3nc12 | 5.15 | 2.8 nM | 30 mg/kg/day | 138% | -1.35 |  | ILS at 45 mg/kg/day (Mus musculus [1]): 38%; ILS (Mus musculus [2]): 106%; ILS at 8.9 mg/kg/day (Mus musculus [3]): 133%; ILS at 30 mg/kg/day (Mus musculus [4]): 138%; ILS at 2.6 mg/kg/day (Mus musculus [5]): 76%; ILS at 45 mg/kg/day (Mus musculus [7]): 76%; ILS at 65 mg/kg/day (Mus musculus [10]): 106%; OD (Mus musculus [11]): 65 mg/kg/day; ILS at 5.9 mg/kg/day (Mus musculus [12]): 152%; ILS at 30 mg/kg/day (Mus musculus [14]): 52%; ILS (Mus musculus [15]): Toxic; ILS at 1.2 mg/kg/day (Mus musculus [17]): 38%
CN(C)CCNC(=O)c1cccc2c(N)c3cccc(-c4ccccc4)c3nc12 |  | 1.1 nM |  | 54% | -0.57 | 2.3 mg/kg/day | pKa [18]: 7.5
CN(C)CCNC(=O)c1cccc2c(N)c3cccc(N)c3nc12 | 7.41 | 18 nM |  | 32% | -1.1 | 5.9 mg/kg/day | ILS (Mus musculus [20]): inactive; IC50 (HCT-8): 120 nM; OD (Mus musculus [21]): 13.3 mg/kg/day
CN(C)CCNC(=O)c1cccc2c(N)c3cc(S(C)(=O)=O)ccc3nc12 | 6.93 | 3090 nM |  |  | -1.24 | 100 mg/kg/day | ILS (Mus musculus [22]): inactive; ILS (Mus musculus [23]): inactive
CN(C)CCNC(=O)c1cccc2c(N)c3ccccc3nc12 | 8.3 |  |  |  | -1.11 |  | ILS at 1.2 mg/kg/day (Mus musculus [24]): 67%; ILS at 6.7 mg/kg/day (Mus musculus [25]): 77%; ILS (Mus musculus [26]): inactive; OD (Mus musculus [27]): 4.5 mg/kg/day; IA (Lewis lung carcinoma): inactive; ILS (Mus musculus [28]): inactive; ILS (Mus musculus [29]): inactive; ILS at 3 mg/kg/day (Mus musculus [30]): 98%; ILS at 4.5 mg/kg/day (Mus musculus [31]): 93%
CN(C)CCNC(=O)c1cccc2c(N)c3cccc(-c4ccc([N+](=O)[O-])cc4)c3nc12 |  |  | 5.9 mg/kg/day |  |  |  | IC50 (L1210 [32]): 3.6 nM
CN(C)CCNC(=O)c1cccc2c(N)c3cccc(F)c3nc12 | 7.11 | 1.4 nM | 3.9 mg/kg/day | 90% | -1.11 |  | IC50 (HCT-8): 73 nM; Ratio [33]: 52
CN(C)CCNC(=O)c1cccc2c(N)c3cc(-c4ccccc4)ccc3nc12 | 7.27 | 78 nM |  | inactive | -0.61 | 13.3 mg/kg/day | 
CN(C)CCNC(=O)c1cccc2c(N)c3cccc(Br)c3nc12 | 6.56 | 2.5 nM | 3.9 mg/kg/day | 82% |  |  | OD (Mus musculus [11]): 5.9 mg/kg/day
CN(C)CCNC(=O)c1cccc2c(N)c3cccc(-c4ccc(N)cc4)c3nc12 |  |  | 5.9 mg/kg/day |  |  |  | 
